This is a sample that favours compounds with a hit; in the whole collection about 2.3% have one here.
ABCB1 inh – blocks JC-1 efflux by human ABCB1 transporter; P08183; CCRF-Adr cells, flow cytometry; inhibition, % at 6.6 µM; 190,000 compounds, 0.067% hits; AID 1326; in the data active = inhibition above about 40%;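 also: 0% = vehicle and 100% = reference inhibitor; higher value means more JC-1 retained so stronger ABCB1 efflux block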
RAM inhibit – blocks the yeast RAM network; S. cerevisiae dse1pr::URA3 reporter, 5-FOA growth OD615, 2 d; analog-sensitive cbk1-as2 kinase mutant strain; inhibition, % at 50 µM; 190,000 compounds, 1.8% hits;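 active = inhibition above a set limit, 3 SD over mean compound inhibition, cut at about 8.4% in these data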;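 also: 0% = DMSO-only wells with no growth and 100% = 10 µM 1-NA-PP1 full growth; inhibition rescues growth on 5-FOA so higher OD means more RAM inhibition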
Arbovirus inh – antivirals against arbovirus infection | arbovirus infection cell-based antiviral screen | inhibition, % at 10 µM | 200,000 compounds, 0.37% hits | AID 1251; in the data active = inhibition above about 30%
ABCG2 block – inhibitors of human ABCG2 transporter, ABCB1 counter-screen | Q9UNQ0 | inhibition, % at 6.6 µM | 190,000 compounds, 0.1% hits | IgMXP3 cells, JC-1 efflux, flow cytometry;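 active = inhibition above 80%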;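 also: 0% = DMSO and 100% = nicardipine control wells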
Target sequence (Q9UNQ0 whole entry, looked up): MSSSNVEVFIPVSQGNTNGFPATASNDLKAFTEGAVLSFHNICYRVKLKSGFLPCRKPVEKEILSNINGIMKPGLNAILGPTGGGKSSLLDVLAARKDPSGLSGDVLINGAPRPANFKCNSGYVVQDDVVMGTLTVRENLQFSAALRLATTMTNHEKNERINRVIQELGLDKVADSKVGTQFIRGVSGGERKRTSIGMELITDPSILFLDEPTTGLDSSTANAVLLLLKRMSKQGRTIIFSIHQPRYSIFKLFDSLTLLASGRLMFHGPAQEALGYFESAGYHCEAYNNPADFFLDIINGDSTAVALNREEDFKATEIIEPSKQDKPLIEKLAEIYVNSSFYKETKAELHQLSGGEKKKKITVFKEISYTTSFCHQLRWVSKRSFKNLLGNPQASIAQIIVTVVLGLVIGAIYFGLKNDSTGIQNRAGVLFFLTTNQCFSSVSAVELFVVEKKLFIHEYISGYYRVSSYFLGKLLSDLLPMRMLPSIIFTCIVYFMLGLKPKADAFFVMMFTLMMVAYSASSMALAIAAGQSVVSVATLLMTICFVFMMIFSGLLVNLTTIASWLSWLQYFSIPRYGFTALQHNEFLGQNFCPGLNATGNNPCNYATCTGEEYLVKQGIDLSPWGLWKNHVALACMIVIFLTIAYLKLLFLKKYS
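Read-out basis: Efflux inhibition in percent versus controls | Test system: ABCG2 IgMXP3 and barcoded ABCB1 CCRF-Adr cell mix | Quantity: 3 million cells/mL in well | Schedule: 10 min at 25 °C | Control set: Nicardipine as high control, DMSO as low control | Reagent: JC-1 as fluorescent efflux pump substrate | Signal: Flow cytometry of retained JC-1 fluorescence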
RAM efflux-def – RAM network inhibitors in efflux-deficient yeast. max inhibition, %. S. cerevisiae efflux-deficient reporter strain, 5-FOA growth OD615, 2 days. shares compounds with RAM inhibit. AID 1305. 1,200 tested, under 10 active; call rule not given here;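 also: plate controls were vehicle for no effect and reference inhibitor for full effect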
* hit, by the source's call; / = no result given.

SMILES	ABCB1 inh	RAM inhibit	Arbovirus inh	ABCG2 block	RAM efflux-def
O=c1cc(/N=C/c2coc3c(ccc4ccccc43)c2=O)[nH]c(=S)[nH]1	-2	11*	-29	-11	/
Cc1ccc(C(=O)Nc2cc(Cl)ccc2N2CCCCC2)s1	6	14*	1	17	2
O=C(O)c1ccc(Cl)c(S(=O)(=O)Nc2cccc(C(=O)Nc3cccc(C(F)(F)F)c3)c2)c1	-1	12*	7	-1	3
O=C(CSc1ccc(Cl)cc1)N1CCN(c2c(Cl)cccc2[N+](=O)[O-])CC1	0	17*	-13	3	3
COc1cc(-c2nnc(-c3ccccc3)o2)cc(OC)c1OC	0	23*	5	1	3
CC(C)CC(=O)Nc1cc([N+](=O)[O-])ccc1Cl	-1	1	6	18	/
O=S(=O)(NCCSCc1ccc(Cl)cc1Cl)c1ccc2c(c1)OCCO2	1	12*	-35	2	3
CSCSC1=C(C#N)C(c2ccc(Cl)cc2)C(C(C)=O)=C(C)N1 (stereo not drawn)	-1	15*	-16	-2	4
O=[N+]([O-])c1ccc(N/N=C/c2sc(N3CCOCC3)nc2-c2ccccc2)c(S(=O)(=O)Nc2ccc(Cl)cc2)c1	20	12*	-5	5	6
CC(=O)c1c(C)n(C)c2ccc(OC(=O)c3ccc([N+](=O)[O-])cc3)cc12	0	5	4	7	/
O=C(/C=C/c1ccc(-c2ccccc2)o1)c1ccccc1	-1	11*	26	-4	7
CC(C)C(=O)NC(=S)Nc1ccccc1N1CCN(C(=O)c2ccc(Cl)cc2)CC1	6	0	12	6	/
CCc1cccc(CC)c1NC(=O)COC(=O)CC1c2ccccc2CCN1S(=O)(=O)c1ccc(F)cc1 (stereo not drawn)	3	8	6	5	/
O=c1sc2ccccc2c(N2CCN(c3ccccc3)CC2)c1[N+](=O)[O-]	0	1	11	19	/
N#Cc1c(NC(=O)C2CC=CCC2C(=O)O)sc2c1CCCCCC2 (stereo not drawn)	1	0	8	9	/
CCCCC1(Cc2cccc([N+](=O)[O-])c2)C(=O)N(c2ccccc2)N(c2ccccc2)C1=O	1	13*	-10	2	5
CCOCCCNC(=O)c1cc(=O)n(Cc2cccc(C)c2)c2ccccc12	1	12*	9	2	1
Cc1ccccc1C(=O)/C=C1/c2ccccc2CC(C)(C)N1C	0	-2	17	-5	/
O=C(NC1CCCC1)C(c1ccncc1)N(Cc1ccccc1)C(=O)Cc1cccs1 (stereo not drawn)	1	1	1	0	/
CCOC(=O)/C(=N\Nc1ccc(Cl)cc1)c1csc(Nc2ccccc2)n1	0	4	-39	0	/
CCc1cc(-c2onc(C)c2-c2cscn2)c(O)cc1OC	0	8	7	1	/
CCOC(=O)c1cccc(NC(=O)CSc2nnc(COc3ccccc3C)o2)c1	0	12*	2	43	1
CCOc1ccc(NC(=O)Nc2cc(-c3ccccc3)sc2C(=O)OC)cc1	1	4	34*	10	/
Nn1c(Cc2cccc3ccccc23)nnc1SCc1c(Cl)cccc1Cl	1	1	-16	2	/
Cc1ccccc1-c1nc2sc3c(c2c(=O)n1N)CCCC3	0	0	-20	1	/
SMILES	ABCB1 inh	RAM inhibit	Arbovirus inh	ABCG2 block	RAM efflux-def
CCOc1ccc(NC(=O)CSc2nnc(-c3ccccc3Cl)n2Cc2ccco2)cc1	2	15*	2	7	2
CCOc1ncccc1C(=O)OCC(=O)N(CC)c1ccccc1	0	2	-6	0	/
COc1ccc(C2NCCc3c2[nH]c2ccccc32)cc1COc1ccc(F)cc1 (stereo not drawn)	0	0	-36	-2	/
C=CCN1C(=O)C(Cc2cccc(C)c2)SC1=Nc1ccc(C(=O)O)cc1 (stereo not drawn)	0	15*	11	4	1
CCOC(=O)N1CCC(NC(=O)c2cc3sccc3n2CC)CC1	5	2	0	28	/
CCSc1ccc(-c2nn(-c3ccccc3)cc2/C=C(/C#N)C(=O)NC)cc1	-1	4	-18	-3	/
C/C(N)=C(/C#N)C(=O)CSc1nc2ccccc2c(=O)n1-c1ccc(C)cc1	4	2	-1	3	/
COc1cccc(CN(Cc2ccco2)S(=O)(=O)c2ccc(S(=O)(=O)NCc3ccccc3)cc2)c1OC	2	14*	-8	9	4
Cc1ccc(S(=O)(=O)Nc2nc3ccccc3nc2NCc2ccco2)cc1C	0	5	19	-28	/
